≈ marks a conversion by molar mass, not a printed value.
Assays:
[1] = test system: Mycobacterium tuberculosis; experiment: Antitubercular activity against Mycobacterium tuberculosis H37Rv assessed as bacterial growth inhibition incubated for 7 days by resazurin assay; type: functional; conditions: 168 h, time 7 day
[2] = Cytotoxicity against African green monkey Vero cells assessed as reduction in cell viability incubated for 72 hrs by MTT assay; type: toxicity, cell-based; conditions: chlorocebus sabaeus
How it was run: (§1)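 HepG2 and Vero cells were exposed to compound for 72 h, with viability read by MTT (mitochondrial activity) and neutral red uptake (lysosomal integrity). CC₅₀ is the concentration reducing cell viability by 50%.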

[3] = Selectivity index, ratio of CC50 for cytotoxicity against African green monkey Vero cells to MIC for antitubercular activity against Mycobacterium tuberculosis H37Rv; type: toxicity, cell-based
How it was run: (§2)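 SI = CC₅₀/MIC, with the MIC taken against H37Rv. CC₅₀ is the concentration that cuts cell viability by 50%, from cells exposed for 72 h. Viability was read by both MTT (mitochondrial activity) and neutral red uptake (lysosomal integrity).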

[4] = test system: HepG2; experiment: Cytotoxicity against human HepG2 cells assessed as reduction in cell viability incubated for 72 hrs by MTT assay; type: functional; how it was run: as §1
[5] = Selectivity index, ratio of CC50 for cytotoxicity against human HepG2 cells to MIC for antitubercular activity against Mycobacterium tuberculosis H37Rv; type: toxicity, cell-based; how it was run: as §2
[6] = test system: Mycobacterium tuberculosis; experiment: Antitubercular activity against Mycobacterium tuberculosis H37Rv infected in mouse RAW 264.7 cells assessed as reduction on bacterial colony growth at 2.5 uM incubated for 2 to 3 weeks; type: functional; conditions: time 2-3 weeks
How it was run: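 Mtb growth inside macrophages (in vitro infection model) was tested with compounds at 2.5 μM; the untreated control got 0.5% DMSO vehicle. Read-out was log₁₀ CFU/well, given as mean ± standard deviation and compared with the untreated group by Dunnett post-test (P < 0.05).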

[7] = Clearance in mouse plasma at 25 mg/kg,iv by HPLC analysis; type: ADME, organism-based
How it was run: (§3)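 Mouse pharmacokinetics after a single intravenous dose of 25 mg/kg (61.6 μmol/kg) or an oral dose of 121.6 mg/kg (300 μmol/kg). Plasma drug concentrations were quantified over time, including a 24 h sample after oral dosing. Oral bioavailability was estimated by comparing the two routes.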

[8] = Terminal half life in mouse plasma at 121.6 mg/kg,po by HPLC analysis; type: ADME, organism-based; conditions: read-out: beta t1/2; how it was run: as §3
[9] = Oral bioavailability in mouse plasma at 121.6 mg/kg by HPLC analysis; type: ADME, organism-based; how it was run: as §3
[10] = Inter-compartmental clearance in mouse plasma at 25 mg/kg,iv by HPLC analysis; type: ADME, organism-based; conditions: in vivo; how it was run: as §3
[11] = Volume of distribution at steady state in mouse plasma at 25 mg/kg,iv by HPLC analysis; type: ADME, organism-based; conditions: read-out: Vdss; how it was run: as §3
[12] = Permeability of the compound at 10 uM measured after 5 hrs by PAMPA based HPLC-MS/MS analysis; type: ADME; conditions: read-out: permeability
[13] = Apparent oral clearance in mouse plasma at 121.6 mg/kg,po by HPLC analysis; type: ADME, organism-based; how it was run: as §3
[14] = Chemical stability of the compound in pH 7.4 PBS assessed as remaining product at 10 uM incubated for 24 hrs by HPLC-MS/MS analysis; type: physicochemical; conditions: PBS pH 7.4, pH 7.4, read-out: Stability
How it was run: (§4)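 Compound incubated 24 h at 37 °C in 0.1 M HCl (pH 1.2), PBS (pH 7.4) or 0.1 M NH₄HCO₃ (pH 9.1). Result is reported as percentage of compound remaining after incubation.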

[15] = Terminal half life in mouse plasma at 25 mg/kg,iv by HPLC analysis; type: ADME, organism-based; conditions: read-out: beta t1/2; how it was run: as §3
[16] = Cmax in mouse plasma at 121.6 mg/kg,po by HPLC analysis; type: ADME, organism-based; design: dose 121.6 mg/kg, route po; how it was run: as §3
[17] = Solubility of the compound in PBS at pH 7.4 incubated for 4 hrs by liquid chromatography; type: physicochemical; conditions: PBS pH 7.4, pH 7.4
[18] = Metabolic stability in rat liver microsomes assessed as half life measured upto 30 min by HPLC-MS/MS analysis; type: ADME, Microsome
[19] = Metabolic stability in rat liver microsomes assessed as intrinsic clearance measured upto 30 min by HPLC-MS/MS analysis; type: ADME, Microsome; conditions: read-out: CLH
[20] = Chemical stability of the compound in pH 1.2 HCL assessed as remaining product at 10 uM incubated for 24 hrs by HPLC-MS/MS analysis; type: physicochemical; conditions: HCl pH 1.2, pH 1.2, read-out: Stability; how it was run: as §4
[21] = Chemical stability of the compound in pH 9.1 NH4HCO3 assessed as remaining product at 10 uM incubated for 24 hrs by HPLC-MS/MS analysis; type: physicochemical; conditions: NH4HCO3 pH 9.1, pH 9.1, read-out: Stability; how it was run: as §4
[22] = Volume of distribution at steady state in mouse plasma at 121.6 mg/kg,po by HPLC analysis; type: ADME, organism-based; conditions: in vivo; how it was run: as §3
[23] = Clearance in mouse plasma at 121.6 mg/kg,po by HPLC analysis; type: ADME, organism-based; how it was run: as §3
[24] = Absorption rate constant in mouse plasma at 121.6 mg/kg,po by HPLC analysis; type: ADME, organism-based; conditions: in vivo; how it was run: as §3
[25] = Plasma concentration in mouse plasma at 121.6 mg/kg,po measured after 24 hrs by HPLC analysis; type: ADME, organism-based; how it was run: as §3
[26] = Solubility of the compound in HCl at pH 1.2 incubated for 4 hrs by liquid chromatography; type: physicochemical; conditions: HCl pH 1.2, pH 1.2
[27] = Apparent oral volume of distribution in mouse plasma at 121.6 mg/kg,po by HPLC analysis; type: ADME, organism-based; how it was run: as §3

COc1ccc2nc(C)cc(OCC(=O)Nc3ccccc3OC)c2c1
MIC [1]: 0.44 µM (≈ 0.155 µg/mL)

COc1ccc2nc(C)cc(OCC(=O)Nc3ccc4ccccc4c3)c2c1
MIC [1]: 0.05 µM (≈ 0.0186 µg/mL)

CCCc1ccc(NC(=O)COc2cc(C)nc3ccc(OC)cc23)cc1
MIC [1]: 0.05 µM (≈ 0.0182 µg/mL)

Cc1cc(OCC(=O)Nc2ccc(N3CCCCC3)cc2)c2cc(Cl)ccc2n1
MIC [1]: 0.75 µM (≈ 0.307 µg/mL)

COc1ccc2nc(C)cc(OCC(=O)N[C@H]3C[C@H]4C[C@@H]([C@@H]3C)C4(C)C)c2c1
MIC [1]: 3.3 µM (≈ 1.26 µg/mL)

Cc1cc(OCC(=O)Nc2ccc(N3CCCCC3)cc2)c2cc(Br)ccc2n1
MIC [1]: 0.68 µM (≈ 0.309 µg/mL)

COc1ccc2nc(C(F)(F)F)cc(OCC(=O)Nc3ccc(N4CCCCC4)cc3)c2c1
MIC [1]: 0.17 µM (≈ 0.0781 µg/mL)

COc1ccc2nc(C)cc(OCC(=O)Nc3ccc(N4CCSCC4)cc3)c2c1
MIC [1]: 0.37 µM (≈ 0.157 µg/mL)

COc1ccc2nc(C)cc(OCC(=O)NC3CCC3)c2c1
MIC [1]: 33.3 µM (≈ 10 µg/mL)

CCc1cc(OCC(=O)Nc2ccc(N3CCCCC3)cc2)c2cc(OC)ccc2n1
CC50 at 72 h [2]: > 20 µM | selectivity ratio [3]: > 105 | CC50 [4]: > 20 µM | selectivity ratio [5]: > 105 | MIC [1]: 0.19 µM (≈ 0.0797 µg/mL) | Activity [6]: 4.13 log10CFU

COc1ccc2nc(C)cc(OCC(=O)NC3CCCCC3C)c2c1 (centres undefined)
MIC [1]: 14.6 µM (≈ 5 µg/mL)

COc1ccc2nc(C)cc(OCC(=O)NC3CCCCC3)c2c1
MIC [1]: 7.6 µM (≈ 2.5 µg/mL)

COc1ccc2nc(C)cc(OCC(=O)NCC3CCCCC3)c2c1
MIC [1]: 7.3 µM (≈ 2.5 µg/mL)

COc1ccc2nc(C)cc(OCC(=O)N[C@@H]3C[C@@H]4C[C@H]([C@H]3C)C4(C)C)c2c1
MIC [1]: 26.1 µM (≈ 9.98 µg/mL)

COc1ccc2nc(C)cc(OCC(=O)NC3CCCCCC3)c2c1
MIC [1]: 3.7 µM (≈ 1.27 µg/mL)

COc1ccc2nc(C)cc(OCC(=O)NC3CCCC3)c2c1
MIC [1]: 15.9 µM (≈ 5 µg/mL)

CCc1cc(OCC(=O)Nc2ccc(N3CCCCC3)cc2)c2cc(Br)ccc2n1
MIC [1]: 0.34 µM (≈ 0.159 µg/mL)

CCc1cc(OCC(=O)Nc2ccc(N3CCCCC3)cc2)c2cc(Cl)ccc2n1
MIC [1]: 0.37 µM (≈ 0.157 µg/mL)

COc1ccc2nc(C)cc(OCC(=O)NC3C4CC5CC(C4)CC3C5)c2c1 (centres undefined)
MIC [1]: 6.6 µM (≈ 2.51 µg/mL)

COc1ccc2nc(C)cc(OCC(=O)N[C@H](C)C3CCCCC3)c2c1
MIC [1]: > 14 µM

COc1ccc2nc(C)cc(OCC(=O)Nc3ccc(N4CCCCC4)cc3)c2c1
clearance [7]: 1.47 mL/min/kg | half-life [8]: 1.72 h | bioavailability [9]: 51% | CL [10]: 5.65 mL/min/kg | Vd [11]: 0.304 L/kg | CC50 at 72 h [2]: > 20 µM | selectivity ratio [3]: > 222 | CC50 [4]: > 20 µM | Papp at 5 h, 10 µM [12]: 4.5 ×10⁻⁶ cm/s | CL/F [13]: 3.77 mL/min/kg | remaining at 24 h, 10 µM [14]: 100% | half-life [15]: 2.27 h | Cmax [16]: 8300 ng/mL | solubility at 4 h [17]: 31.4 µM (≈ 12.7 µg/mL) | half-life [18]: 2.93 h | CLint scaled [19]: 7.5 mL/min/kg | remaining at 24 h, 10 µM [20]: 58.3% | remaining at 24 h, 10 µM [21]: 62.1% | Vdss [22]: 0.234 L/kg | CL/F [23]: 1.92 mL/min/kg | selectivity ratio [5]: > 222 | Ka [24]: 3.01 h⁻¹ | concentration at 24 h [25]: 1140 ng/mL | solubility at 4 h [26]: > 2500 µM | MIC [1]: 0.09 µM (≈ 0.0365 µg/mL) | Activity [6]: 4.13 log10CFU | Vd/F [27]: 0.46 L/kg

O=C(COc1cc(C(F)(F)F)nc2ccc(Br)cc12)Nc1ccc(N2CCCCC2)cc1
MIC [1]: 78.7 µM (≈ 40 µg/mL)

COc1ccc2nc(C)cc(OCC(=O)Nc3ccc(N4CCOCC4)cc3)c2c1
MIC [1]: 3.1 µM (≈ 1.26 µg/mL)

O=C(COc1cc(C(F)(F)F)nc2ccc(Cl)cc12)Nc1ccc(N2CCCCC2)cc1
MIC [1]: 86.2 µM (≈ 40 µg/mL)

COc1ccc2nc(C)cc(OCC(=O)N[C@@H](C)C3CCCCC3)c2c1
MIC [1]: > 14 µM

COc1ccc2nc(C)cc(OCC(=O)NC3CCC(C)CC3)c2c1 (centres undefined)
MIC [1]: 7.3 µM (≈ 2.5 µg/mL)

NNC(=O)c1ccncc1 [ISONIAZID]
MIC [1]: 2.3 µM (≈ 0.315 µg/mL)

CO[C@H]1/C=C/O[C@@]2(C)Oc3c(C)c(O)c4c(O)c(c(/C=N/N5CCN(C)CC5)c(O)c4c3C2=O)NC(=O)/C(C)=C\C=C\[C@H](C)[C@H](O)[C@@H](C)[C@@H](O)[C@@H](C)[C@H](OC(C)=O)[C@@H]1C [RIFAMPIN]
MIC [1]: 0.05 µM (≈ 0.0411 µg/mL)
